≈ marks a conversion by molar mass, not a printed value.
Tests used:
Staphylococcus aureus [1] = assay: Antimicrobial activity against intracellular hospital acquired methicillin-resistant Staphylococcus aureus ATCC 33591 activated infected in human THP-1 cells assessed as decrease in bacterial growth after 24 hrs at pH 7.4; type: functional, organism-based; details: ATCC 33591, THP-1, 24 h
Summary of the method: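 THP-1 cells activated by 24-h culture with phorbol myristate acetate 2 mg/liter, then infected like unactivated THP-1. Cloxacillin dose range in mg/liter for 24 h. CFU per mg cell protein relative to the original inoculum, n = 3. Emin and Emax extrapolated from a Hill fit (slope 1), with EC50 as total drug; static concentration by graphical interpolation.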

Staphylococcus aureus [2] = assay: Bacteriostatic activity against intracellular beta-lactamase negative methicillin-susceptible Staphylococcus aureus ATCC 25923 infected in human keratinocytes assessed as decrease in bacterial growth after 24 hrs at pH 7.4; type: functional
Summary of the method: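 Primary human skin keratinocytes or Calu-3 bronchial epithelial cells infected with MSSA ATCC 25923 at 5 × 10⁷ to 1 × 10⁸ bacteria/ml, 2 h internalization. Postphagocytosis inoculum 1.5 × 10⁶ to 3.0 × 10⁶ CFU/mg protein. Cloxacillin concentration range for 24 h; CFU/mg protein change vs. inoculum (n = 3). Hill fit gives Emin/Emax; static concentration by graphical interpolation.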

Staphylococcus aureus [3] = assay: Antimicrobial activity against intracellular hospital acquired methicillin-resistant Staphylococcus aureus ATCC 33591 infected in human Calu3 cells assessed as increase in bacterial count from original inoculum at low compound concentration after 24 hrs at pH 7.4; type: functional, Calu-3
Summary of the method: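 Primary human skin keratinocytes or Calu-3 bronchial epithelial cells, given an inoculum of 5 × 10⁷ to 1 × 10⁸ bacteria/ml and 2 h for internalization. Post-phagocytosis load 1.5 × 10⁶ to 3.0 × 10⁶ CFU per mg cell protein. Cloxacillin dose range in mg/liter for 24 h, n = 3. Hill-derived Emin, Emax and EC50; static concentration interpolated.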

Staphylococcus aureus [4] = assay: Antimicrobial activity against beta-lactamase negative methicillin-susceptible Staphylococcus aureus ATCC 25923 infected in human THP-1 cells assessed as decrease in bacterial count from original inoculum at high compound concentration after 24 hrs at pH 7.4; type: functional
Staphylococcus aureus [5] = assay: Bacteriostatic activity against beta-lactamase negative methicillin-susceptible Staphylococcus aureus ATCC 25923 infected in human THP-1 cells assessed as decrease in bacterial growth after 24 hrs at pH 7.4; type: functional
Staphylococcus aureus [6] = assay: Antimicrobial activity against beta-lactamase negative methicillin-susceptible Staphylococcus aureus ATCC 25923 by broth microdilution method at pH 7.4; type: functional
Staphylococcus aureus [7] = assay: Antimicrobial activity against constitutive beta-lactamase negative methicillin-resistant Staphylococcus aureus COL NRS100 by broth microdilution method at pH 7.4; type: functional
Staphylococcus aureus [8] = assay: Antimicrobial activity against hospital acquired methicillin-resistant Staphylococcus aureus N4120032 obtained from wound infection of patient by broth microdilution method at pH 7.4; type: functional
Summary of the method: (§1)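 Minimal inhibitory concentration by broth microdilution at pH 7.4, read in mg/liter. The MRSA genotype was confirmed by mecA PCR, and the SCCmec subgroup was assigned by multiplex PCR.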

Staphylococcus aureus [9] = assay: Antimicrobial activity against hospital acquired methicillin-resistant and vancomycin-intermediate Staphylococcus aureus NRS126 obtained from patient with bloodstream infection by broth microdilution method at pH 7.4; type: functional; summary of the method: as §1
Staphylococcus aureus [10] = assay: Antimicrobial activity against Panton-valentine leukocidin positive community acquired methicillin-resistant Staphylococcus aureus N4042228 by broth microdilution method at pH 5.5; type: functional
Staphylococcus aureus [11] = assay: Antimicrobial activity against hospital acquired methicillin-resistant and vancomycin-intermediate Staphylococcus aureus NRS18 obtained from patient with wound, skin and soft tissue infection by broth microdilution method at pH 5.5; type: functional
Staphylococcus aureus [12] = assay: Antimicrobial activity against animal acquired methicillin-resistant Staphylococcus aureus N7112046 by broth microdilution method at pH 5.5; type: functional
Staphylococcus aureus [13] = assay: (§2) Antimicrobial activity against hospital acquired methicillin-resistant Staphylococcus aureus N4120032 obtained from wound infection of patient infected in human THP-1 cells assessed as increase in bacterial count from original inoculum at low compound concentration after 24 hrs at pH 5.5; type: functional
Summary of the method: (§3)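 Bacteria phagocytosed by unactivated human THP-1 macrophages, then incubated 24 h with extracellular antibiotic at about 0.01× to 100× the pH 5.5 broth MIC. CFU per mg cell protein counted against the original inoculum, n = 3. A Hill-equation fit (slope factor 1) gave Emin and Emax, extrapolated to infinitely low and high concentration, and EC50. Static concentration was graphically interpolated.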

Staphylococcus aureus [14] = assay: (§4) Antimicrobial activity against hospital acquired methicillin-resistant Staphylococcus aureus HMC546 infected in human THP-1 cells assessed as increase in bacterial count from original inoculum at low compound concentration after 24 hrs at pH 5.5; type: functional; summary of the method: as §3
Staphylococcus aureus [15] = assay: as §4, with “Panton-valentine leukocidin positive community” for “hospital”, “NRS192 obtained from patient with pneumonia and septic arthritis” for “HMC546”; type: functional; summary of the method: as §3
Staphylococcus aureus [16] = assay: as §2, with “methicillin-resistant and vancomycin-intermediate” for “methicillin-resistant”, “NRS18” for “N4120032”, “wound, skin and soft tissue” for “wound”; type: functional
Summary of the method: (§5)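 Human THP-1 macrophages infected with each S. aureus strain. Cloxacillin added extracellularly at about 0.01× to 100× the broth MIC measured at pH 5.5, with gentamicin 0.5 mg/liter to stop extracellular growth. Incubated 24 h. CFU counted per mg cell protein as change from the post-phagocytosis inoculum, n = 3. Emin, Emax and EC50 from a Hill fit; static concentration by graphical interpolation.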

Staphylococcus aureus [17] = assay: as §2, with “methicillin-resistant and vancomycin-intermediate” for “methicillin-resistant”, “NRS126” for “N4120032”, “bloodstream” for “wound”; type: functional; summary of the method: as §3
Staphylococcus aureus [18] = assay: Antimicrobial activity against animal acquired methicillin-resistant Staphylococcus aureus N7112046 infected in human THP-1 cells assessed as increase in bacterial count from original inoculum at low compound concentration after 24 hrs at pH 5.5; type: functional; summary of the method: as §3
Staphylococcus aureus [19] = assay: Antimicrobial activity against Panton-valentine leukocidin positive community acquired methicillin-resistant Staphylococcus aureus N4042228 infected in human THP-1 cells assessed as decrease in bacterial count from original inoculum at high compound concentration after 24 hrs at pH 5.5; type: functional; summary of the method: as §3
Staphylococcus aureus [20] = assay: Antimicrobial activity against hospital acquired methicillin-resistant and vancomycin-intermediate Staphylococcus aureus VRS2 obtained from wound, skin and soft tissue infection of patient infected in human THP-1 cells assessed as decrease in bacterial count from original inoculum at high compound concentration after 24 hrs at pH 5.5; type: functional; summary of the method: as §5
Staphylococcus aureus [21] = assay: Antimicrobial activity against Panton-valentine leukocidin positive community acquired methicillin-resistant Staphylococcus aureus NRS192 obtained from patient with pneumonia and septic arthritis infected in human THP-1 cells assessed as decrease in bacterial growth after 24 hrs at pH 5.5; type: functional, organism-based; details: NRS192, THP-1, 24 h; summary of the method: as §3
Staphylococcus aureus [22] = assay: Antimicrobial activity against animal acquired methicillin-resistant Staphylococcus aureus N7112046 infected in human THP-1 cells assessed as decrease in bacterial growth after 24 hrs at pH 5.5; type: functional, organism-based; details: N7112046, THP-1, 24 h; summary of the method: as §3
Staphylococcus aureus [23] = assay: Bacteriostatic activity against hospital acquired methicillin-resistant Staphylococcus aureus ATCC 33591 infected in human THP-1 cells assessed as decrease in bacterial growth after 24 hrs at pH 5.5; type: functional; summary of the method: as §5
Staphylococcus aureus [24] = assay: Bacteriostatic activity against Panton-valentine leukocidin positive community acquired methicillin-resistant Staphylococcus aureus N4090440 infected in human THP-1 cells assessed as decrease in bacterial growth after 24 hrs at pH 5.5; type: functional; summary of the method: as §5
Staphylococcus aureus [25] = assay: Bacteriostatic activity against animal acquired methicillin-resistant Staphylococcus aureus N7112046 infected in human THP-1 cells assessed as decrease in bacterial growth after 24 hrs at pH 5.5; type: functional; summary of the method: as §5

Cc1onc(-c2ccccc2Cl)c1C(=O)N[C@@H]1C(=O)N2[C@@H]1SC(C)(C)[C@@H]2C(=O)O [CLOXACILLIN]
EC50 (Staphylococcus aureus [1]): 0.32 µg/mL (≈ 0.734 µM)
Activity (Staphylococcus aureus [2]): 1.1 mg/L
log10cfu (Staphylococcus aureus [3]): 2.39
log10cfu (Staphylococcus aureus [4]): 0.77
Activity (Staphylococcus aureus [5]): 0.6 mg/L
MIC (Staphylococcus aureus [6]): 0.125 µg/mL (≈ 0.287 µM)
MIC (Staphylococcus aureus [7]): > 512 µg/mL
MIC (Staphylococcus aureus [8]): 1 µg/mL (≈ 2.29 µM)
MIC (Staphylococcus aureus [9]): 16 µg/mL (≈ 36.7 µM)
MIC (Staphylococcus aureus [10]): 0.03 µg/mL (≈ 0.0688 µM)
MIC (Staphylococcus aureus [11]): 0.06 µg/mL (≈ 0.138 µM)
MIC (Staphylococcus aureus [12]): 0.125 µg/mL (≈ 0.287 µM)
log10cfu (Staphylococcus aureus [13]): 2.63
log10cfu (Staphylococcus aureus [14]): 2.06
log10cfu (Staphylococcus aureus [15]): 1.84
log10cfu (Staphylococcus aureus [16]): 2.07
log10cfu (Staphylococcus aureus [17]): 2.76
log10cfu (Staphylococcus aureus [18]): 1.84
log10cfu (Staphylococcus aureus [19]): 0.63
log10cfu (Staphylococcus aureus [20]): 0.78
EC50 (Staphylococcus aureus [21]): 6.07 ×MIC
EC50 (Staphylococcus aureus [22]): 6.99 ×MIC
Activity (Staphylococcus aureus [23]): 17.8 ×MIC
Activity (Staphylococcus aureus [24]): 17.4 ×MIC
Activity (Staphylococcus aureus [25]): 17.8 ×MIC

From ChEMBL document CHEMBL1649111, “Restoration of susceptibility of intracellular methicillin-resistant Staphylococcus aureus to beta-lactams: comparison of strains, cells, and antibiotics” (Antimicrob Agents Chemother, 2008)
